Source: ChEMBL document CHEMBL1146217, “Growth inhibition of Mycobacterium bovis, Mycobacterium tuberculosis and Mycobacterium avium in vitro: effect of 1-beta-D-2'-arabinofuranosyl and 1-(2'-deoxy-2'-fluoro-beta-D-2'-ribofuranosyl) pyrimidine nucleoside analogs” (J Med Chem, 2007)
Converted amounts (≈) assume the structure as drawn.

Legend:
Streptococcus pyogenes [1] = experiment: Antibacterial activity Streptococcus pyogenes ATCC 19615 at 1 ug/ml after 16 to 20 hrs by broth microdilution method; assay type: functional
Staphylococcus aureus [2] = experiment: Antibacterial activity against Staphylococcus aureus ATCC 25923 at 1 ug/ml after 16 to 20 hrs by broth microdilution method; assay type: functional
Listeria monocytogenes [3] = experiment: Antibacterial activity Listeria monocytogenes ATCC 15313 after 16 to 20 hrs by broth microdilution method; assay type: functional
Outline: (§1)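 Broth microdilution MIC. Exponentially growing bacteria diluted in sterile liquid medium to a final inoculum of 1 × 10⁴ CFU/mL. Cultured with compound dilutions for 16-20 h; compounds tested at 100, 50, 10 and 1 µg/mL. MIC taken as the concentration giving 100% inhibition of bacterial growth.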

Mycobacterium avium [4] = experiment: Antimycobacterial activity against Mycobacterium avium ATCC 25291 at 2 ug/mL by microplate Alamar blue assay; assay type: functional
[5] = test system: Mycobacterium tuberculosis; experiment: Antimycobacterial activity against Mycobacterium tuberculosis H37Ra by microplate Alamar blue assay; assay type: functional
Outline: (§2)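 Same alamar blue microplate setup (7H9GC, 2.5 × 10⁵ CFU/mL, 6 days, then dye read after about 24 h), using 2-fold compound dilutions. MIC90 is the lowest concentration giving about 90% inhibition relative to bacteria-only wells after background subtraction. Visual MIC is the lowest concentration preventing the blue-to-pink change.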

[6] = test system: Staphylococcus epidermidis; experiment: Antibacterial activity against Staphylococcus epidermidis ATCC 14990 after 16 to 20 hrs by broth microdilution method; assay type: functional; outline: as §1
Pseudomonas aeruginosa [7] = experiment: Antibacterial activity against Pseudomonas aeruginosa […] after 16 to 20 hrs by broth microdilution method; assay type: functional; details: for MIC: Pseudomonas aeruginosa, ATCC 13048; outline: as §1
Salmonella typhimurium [8] = experiment: Antibacterial activity against Salmonella Typhimurium after 16 to 20 hrs by broth microdilution method; assay type: functional, Salmonella enterica subsp. enterica serovar Typhimurium; details: for MIC: Salmonella enterica; outline: as §1
Mycobacterium avium [9] = experiment: Antimycobacterial activity against Mycobacterium avium ATCC 25291 by microplate Alamar blue assay; assay type: functional; outline: as §2
Escherichia coli [10] = experiment: Antibacterial activity against Escherichia coli ATCC 25922 at 1 ug/ml after 16 to 20 hrs by broth microdilution method; assay type: functional
Klebsiella aerogenes [11] = experiment: Antibacterial activity against Enterobacter aerogenes after 16 to 20 hrs by broth microdilution method; assay type: functional; details: for MIC: Klebsiella aerogenes; outline: as §1
[12] = test system: Staphylococcus epidermidis; experiment: Antibacterial activity against Staphylococcus epidermidis ATCC 14990 at 1 ug/ml after 16 to 20 hrs by broth microdilution method; assay type: functional
Staphylococcus aureus [13] = experiment: Antibacterial activity against Staphylococcus aureus ATCC 25923 after 16 to 20 hrs by broth microdilution method; assay type: functional; outline: as §1
Listeria monocytogenes [14] = experiment: Antibacterial activity Listeria monocytogenes ATCC 15313 at 1 ug/ml after 16 to 20 hrs by broth microdilution method; assay type: functional
Pseudomonas aeruginosa [15] = experiment: Antibacterial activity against Pseudomonas aeruginosa […] at 1 ug/ml after 16 to 20 hrs by broth microdilution method; assay type: functional
Escherichia coli [16] = experiment: Antibacterial activity against Escherichia coli ATCC 25922 after 16 to 20 hrs by broth microdilution method; assay type: functional; details: for MIC: Escherichia coli, ATCC 25922; outline: as §1
Bacillus subtilis [17] = experiment: Antibacterial activity against Bacillus subtilis ATCC 6633 after 16 to 20 hrs by broth microdilution method; assay type: functional; outline: as §1
Klebsiella aerogenes [18] = experiment: Antibacterial activity against Enterobacter aerogenes at 1 ug/ml after 16 to 20 hrs by broth microdilution method; assay type: functional
Streptococcus pyogenes [19] = experiment: Antibacterial activity Streptococcus pyogenes ATCC 19615 after 16 to 20 hrs by broth microdilution method; assay type: functional; outline: as §1
Proteus vulgaris = experiment: Antibacterial activity against Proteus vulgaris ATCC 49132 after 16 to 20 hrs by broth microdilution method; assay type: functional; outline: as §1
Salmonella typhimurium [20] = experiment: Antibacterial activity against Salmonella Typhimurium at 1 ug/ml after 16 to 20 hrs by broth microdilution method; assay type: functional, Salmonella enterica subsp. enterica serovar Typhimurium; details: Salmonella enterica
Bacillus subtilis [21] = experiment: Antibacterial activity against Bacillus subtilis ATCC 6633 at 1 ug/ml after 16 to 20 hrs by broth microdilution method; assay type: functional
Enterococcus faecalis [22] = experiment: Antibacterial activity Enterococcus faecalis ATCC 29212 after 16 to 20 hrs by broth microdilution method; assay type: functional; outline: as §1
Enterococcus faecalis [23] = experiment: Antibacterial activity Enterococcus faecalis ATCC 29212 at 1 ug/ml after 16 to 20 hrs by broth microdilution method; assay type: functional
Streptococcus pneumoniae [24] = experiment: Antibacterial activity Streptococcus pneumoniae ATCC 49619 after 16 to 20 hrs by broth microdilution method; assay type: functional; outline: as §1
Streptococcus pneumoniae [25] = experiment: Antibacterial activity Streptococcus pneumoniae ATCC 49619 at 1 ug/ml after 16 to 20 hrs by broth microdilution method; assay type: functional
[26] = test system: Mycobacterium tuberculosis; experiment: Antimycobacterial activity against Mycobacterium tuberculosis H37Ra at 50 ug/mL by microplate Alamar blue assay; assay type: functional
Outline: (§3)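 MABA with M. bovis BCG, M. tuberculosis H37Ra or M. avium ATCC 25291. DMSO stocks (10 mg/mL) diluted in 7H9GC; final inoculum 2.5 × 10⁵ CFU/mL. Incubated 6 days, then alamar blue plus Tween 80 added and read by fluorescence after about 24 h. […]. Tested in triplicate at 100, 50, 10 and 1 µg/mL; two experiments, mean reported.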

Mycobacterium avium [27] = experiment: Antimycobacterial activity against Mycobacterium avium ATCC 25291 at 100 ug/mL by microplate Alamar blue assay; assay type: functional; outline: as §3
[28] = Toxicity against human foreskin fibroblast cells after 3 days by MTT test; assay type: cell-based
Outline: (§4)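 MTT viability assay. Vero or HFF cells seeded at 2.5 × 10⁵ cells/well and left to attach 6-8 h. Exposed to compound at 100, 50, 25, 12.5, 6.3 and 1.5 µg/mL for 3 days at 37 °C, with a DMSO control. MTT added for 4 h, then solubilized overnight; absorbance read at 560-650 nm.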

[29] = test system: Mycobacterium tuberculosis; experiment: Antimycobacterial activity against Mycobacterium tuberculosis H37Ra at 10 ug/mL by microplate Alamar blue assay; assay type: functional; outline: as §3
[30] = test system: Mycobacterium tuberculosis; experiment: Antimycobacterial activity against Mycobacterium tuberculosis H37Ra at 100 ug/mL by microplate Alamar blue assay; assay type: functional; outline: as §3
[31] = test system: Mycobacterium tuberculosis; experiment: Antimycobacterial activity against Mycobacterium tuberculosis H37Ra at 1ug/mL by microplate Alamar blue assay; assay type: functional; outline: as §3
Vero = experiment: Toxicity against Vero cells after 3 days by MTT test; assay type: cell-based; details: chlorocebus sabaeus, 72 h; outline: as §4
Mycobacterium avium [32] = experiment: Antimycobacterial activity against Mycobacterium avium ATCC 25291 at 50 ug/mL by microplate Alamar blue assay; assay type: functional; outline: as §3

Work on CO[C@H]1/C=C/O[C@@]2(C)Oc3c(C)c(O)c4c(O)c(c(/C=N/N5CCN(C)CC5)c(O)c4c3C2=O)NC(=O)/C(C)=C\C=C\[C@H](C)[C@H](O)[C@@H](C)[C@@H](O)[C@@H](C)[C@H](OC(C)=O)[C@@H]1C [RIFAMPIN] yielded an inhibition at 1 µg/mL (Streptococcus pyogenes [1]) of 100%, an inhibition at 1 µg/mL (Staphylococcus aureus [2]) of 100% and an Inhibition (Listeria monocytogenes [3]) of 100%. The inhibition at 2 µg/mL (Mycobacterium avium [4]) was 90%, the MIC90 [5] was 0.5 µg/mL (≈ 0.608 µM) and the Inhibition [6] was 100%. The Inhibition (Pseudomonas aeruginosa [7]) was 100%, the MIC (Pseudomonas aeruginosa [7]) was over 100 µg/mL and the Inhibition (Salmonella typhimurium [8]) was 100%. The MIC (Salmonella typhimurium [8]) was over 100 µg/mL, the MIC90 (Mycobacterium avium [9]) was 2 µg/mL (≈ 2.43 µM) and the inhibition at 1 µg/mL (Escherichia coli [10]) was 100%. The Inhibition (Klebsiella aerogenes [11]) was 100%, the MIC (Klebsiella aerogenes [11]) was over 100 µg/mL and the inhibition at 1 µg/mL [12] was 100%. For the same compound, the Inhibition (Staphylococcus aureus [13]) was 100%, the inhibition at 1 µg/mL (Listeria monocytogenes [14]) was 100% and the inhibition at 1 µg/mL (Pseudomonas aeruginosa [15]) was 100%. It also gave an Inhibition (Escherichia coli [16]) of 100%, an MIC (Escherichia coli [16]) of 100 µg/mL (≈ 122 µM) and an Inhibition (Bacillus subtilis [17]) of 100%. It also gave an inhibition at 1 µg/mL (Klebsiella aerogenes [18]) of 100%, an Inhibition (Streptococcus pyogenes [19]) of 100% and an MIC (Proteus vulgaris) of over 100 µg/mL. It also gave an inhibition at 1 µg/mL (Salmonella typhimurium [20]) of 100% and an inhibition at 1 µg/mL (Bacillus subtilis [21]) of 100%.

CN[C@H](CC(C)C)C(=O)N[C@H]1C(=O)N[C@@H](CC(N)=O)C(=O)N[C@H]2C(=O)N[C@H]3C(=O)N[C@H](C(=O)N[C@H](C(=O)O)c4cc(O)cc(O)c4-c4cc3ccc4O)[C@H](O)c3ccc(c(Cl)c3)Oc3cc2cc(c3O[C@@H]2O[C@H](CO)[C@@H](O)[C@H](O)[C@H]2O[C@H]2C[C@](C)(N)[C@H](O)[C@H](C)O2)Oc2ccc(cc2Cl)[C@H]1O [VANCOMYCIN] showed an Inhibition (Enterococcus faecalis [22]) of 100%, an inhibition at 1 µg/mL (Streptococcus pyogenes [1]) of 100% and an inhibition at 1 µg/mL (Enterococcus faecalis [23]) of 100%. For the same compound, the Inhibition (Listeria monocytogenes [3]) was 100%, the Inhibition (Streptococcus pneumoniae [24]) was 100% and the Inhibition [6] was 50%. For the same compound, the MIC (Pseudomonas aeruginosa [7]) was over 100 µg/mL, the Inhibition (Salmonella typhimurium [8]) was 50% and the MIC (Klebsiella aerogenes [11]) was over 100 µg/mL. The inhibition at 1 µg/mL [12] was 50%, the inhibition at 1 µg/mL (Listeria monocytogenes [14]) was 100% and the MIC (Escherichia coli [16]) was over 100 µg/mL. The Inhibition (Bacillus subtilis [17]) was 50%, the Inhibition (Streptococcus pyogenes [19]) was 100% and the MIC (Proteus vulgaris) was over 100 µg/mL. It also gave an inhibition at 1 µg/mL (Streptococcus pneumoniae [25]) of 100%, an inhibition at 1 µg/mL (Salmonella typhimurium [20]) of 50% and an inhibition at 1 µg/mL (Bacillus subtilis [21]) of 50%.

For CC[C@H]1OC(=O)[C@H](C)[C@@H](O[C@H]2C[C@@](C)(OC)[C@@H](O)[C@H](C)O2)[C@H](C)[C@@H](O[C@@H]2O[C@H](C)C[C@H](N(C)C)[C@H]2O)[C@](C)(OC)C[C@@H](C)C(=O)[C@H](C)[C@@H](O)[C@]1(C)O [CLARITHROMYCIN], the inhibition at 2 µg/mL (Mycobacterium avium [4]) was 95% and the MIC90 (Mycobacterium avium [9]) was 2 µg/mL (≈ 2.67 µM).

Work on CCCCCCCCCCC#Cc1cn([C@@H]2O[C@H](CO)[C@@H](O)[C@H]2F)c(=O)[nH]c1=O yielded an Inhibition (Enterococcus faecalis [22]) of 100%, an MIC (Enterococcus faecalis [22]; Enterococcus faecalis, ATCC 29212) of 100 µg/mL (≈ 244 µM) and an Inhibition (Listeria monocytogenes [3]) of 100%. The MIC (Listeria monocytogenes [3]; Listeria monocytogenes, ATCC 15313) was 100 µg/mL (≈ 244 µM), the inhibition at 50 µg/mL [26] was 100% and the Inhibition (Streptococcus pneumoniae [24]) was 100%. For the same compound, the MIC (Streptococcus pneumoniae [24]; Streptococcus pneumoniae, ATCC 49619) was 100 µg/mL (≈ 244 µM), the MIC90 [5] was 1 µg/mL (≈ 2.44 µM) and the Inhibition [6] was 100%. The MIC ([6]; Staphylococcus epidermidis, ATCC 14990) was 100 µg/mL (≈ 244 µM), the MIC (Pseudomonas aeruginosa [7]) was over 100 µg/mL and the MIC (Salmonella typhimurium [8]) was over 100 µg/mL. It also gave an MIC90 (Mycobacterium avium [9]) of 50 µg/mL (≈ 122 µM), an MIC (Klebsiella aerogenes [11]) of over 100 µg/mL and an inhibition at 100 µg/mL (Mycobacterium avium [27]) of 100%. The CC50 at 72 h [28] was over 100 µg/mL, the Inhibition (Staphylococcus aureus [13]) was 100% and the MIC (Staphylococcus aureus [13]; Staphylococcus aureus, ATCC 25923) was 100 µg/mL (≈ 244 µM). For the same compound, the MIC (Escherichia coli [16]) was over 100 µg/mL, the MIC (Bacillus subtilis [17]; Bacillus subtilis, ATCC 6633) was over 100 µg/mL and the inhibition at 10 µg/mL [29] was 100%. The inhibition at 100 µg/mL [30] was 100%, the Inhibition (Streptococcus pyogenes [19]) was 100% and the MIC (Streptococcus pyogenes [19]; Streptococcus pyogenes, ATCC 19615) was 100 µg/mL (≈ 244 µM). For the same compound, the inhibition at 1 µg/mL [31] was 70%, the CC10 (Vero) was over 100 µg/mL and the MIC (Proteus vulgaris) was over 100 µg/mL. It also gave an inhibition at 50 µg/mL (Mycobacterium avium [32]) of 50%.
